# Measured values reported in ChEMBL document CHEMBL2046409, “Design and synthesis of active site inhibitors of the human farnesyl pyrophosphate synthase: apoptosis and inhibition of ERK phosphorylation in multiple myeloma cells” (J Med Chem, 2012).
# Active and inactive are the calls of the source. The calls are words filed in the database; no cut-off is given here.
# Experiments:
# [1] = target: T1, Farnesyl pyrophosphate synthase (Homo sapiens, UniProt P14324); assay: Inhibition of human recombinant N-terminal-His6 tagged FPPS expressed in Escherichia coli BL21 using [14C]IPP and GPP as substrate incubated for 10 mins prior to substrate addition measured after 10 mins by scintillation counting
# T1 sequence (P14324 whole entry): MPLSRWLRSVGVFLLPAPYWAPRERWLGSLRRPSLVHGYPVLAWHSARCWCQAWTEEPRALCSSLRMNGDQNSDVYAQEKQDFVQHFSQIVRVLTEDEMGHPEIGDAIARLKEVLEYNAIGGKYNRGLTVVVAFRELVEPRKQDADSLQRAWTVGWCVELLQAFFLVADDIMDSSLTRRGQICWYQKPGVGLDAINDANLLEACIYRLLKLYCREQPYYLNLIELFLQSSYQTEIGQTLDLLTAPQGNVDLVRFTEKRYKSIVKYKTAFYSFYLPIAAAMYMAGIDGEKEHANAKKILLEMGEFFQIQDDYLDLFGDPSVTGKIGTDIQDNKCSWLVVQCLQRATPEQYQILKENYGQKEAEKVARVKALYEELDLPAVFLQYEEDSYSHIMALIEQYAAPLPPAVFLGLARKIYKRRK
# [2] = target: T1, Farnesyl pyrophosphate synthase; assay: Inhibition of human recombinant N-terminal-His6 tagged FPPS expressed in Escherichia coli BL21 using [3H]IPP and GPP as substrate measured after 20 mins by liquid scintillation counting
# [3] = Antiproliferative activity against human KMS-28PE after 72 hrs by MTT assay; assay type: functional
# [4] = Antiproliferative activity against human JJN-3 after 72 hrs by MTT assay; assay type: functional; conditions: JJN-3, 72 h
# [5] = Induction of apoptosis in human KMS-28PE cells assessed as early apoptotic cells at 1 uM after 48 hrs by AnnexinV/7AAD staining-based flow cytometric assay (reference value: 1.44%); assay type: functional
# [6] = Antiproliferative activity against human […] after 72 hrs by MTT assay; assay type: functional
# Procedure, shortened: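 Cells seeded at 10,000/well and rested 2 h, then given compound diluted in culture medium as a half-log series spanning 100 nM–333 μM. Incubated 72 h at 37 °C in 5% CO2. MTT read at OD490.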
# [7] = Induction of apoptosis in human KMS-28PE cells assessed as early apoptotic cells at 100 uM after 48 hrs by AnnexinV/7AAD staining-based flow cytometric assay (reference value: 1.44%); assay type: functional
# [8] = test system: RPMI-8226; assay: Inhibition of ERK protein expression level in human RPMI8226 cells at 100 uM up to 20 mins by Western blot analysis; assay type: functional, cell-based
# Procedure, shortened: (§1)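 RPMI8226 cells serum-starved overnight, then stimulated with 10% FBS with or without 100 μM inhibitor for 0 (starved only), 10 and 20 min. Washed in ice-cold PBS/BSA and lysed in Triton/deoxycholate buffer with protease inhibitors. ERK and pERK detected by Western blot with HRP secondary antibodies and ECL chemiluminescence.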
# [9] = Induction of apoptosis in human KMS-28PE cells assessed as necrotic cells at 100 uM after 48 hrs by AnnexinV/7AAD staining-based flow cytometric assay (reference value: 0.36%); assay type: functional
# [10] = Induction of apoptosis in human KMS-28PE cells assessed as viable cells at 1 uM after 48 hrs by AnnexinV/7AAD staining-based flow cytometric assay (reference value: 93%); assay type: functional; conditions: read-out: Activity
# [11] = Induction of apoptosis in human KMS-28PE cells assessed as late apoptotic cells at 1 uM after 48 hrs by AnnexinV/7AAD staining-based flow cytometric assay (reference value: 5.18%); assay type: functional
# [12] = Induction of apoptosis in human KMS-28PE cells assessed as viable cells at 100 uM after 48 hrs by AnnexinV/7AAD staining-based flow cytometric assay (reference value: 93%); assay type: functional; conditions: read-out: Activity
# [13] = Induction of apoptosis in human KMS-28PE cells assessed as necrotic cells at 1 uM after 48 hrs by AnnexinV/7AAD staining-based flow cytometric assay (reference value: 0.36%); assay type: functional
# [14] = Induction of apoptosis in human KMS-28PE cells assessed as late apoptotic cells at 100 uM after 48 hrs by AnnexinV/7AAD staining-based flow cytometric assay (reference value: 5.18%); assay type: functional
# [15] = target: T2, Farnesyl pyrophosphate synthase (Homo sapiens) (UniProt P14324); assay: Inhibition of FPPS in human RPMI8226 cells assessed as inhibition of Ras-mediated ERK phosphorylation at 100 uM up to 20 mins by Western blot analysis; assay type: cell-based; conditions: RPMI-8226; procedure, shortened: as §1
# T2 sequence (whole entry): T1 sequence (P14324 whole entry)
# [16] = target: T1, Farnesyl pyrophosphate synthase; assay: Inhibition of human FPPS using […] as substrate incubated for 30 mins prior to substrate addition measured after 20 mins by scintillation counting
compound,measurement,setting,value
O=P(O)(O)C(Nc1cc(-c2ccc(OC3CCC3)cc2)ccn1)P(=O)(O)O,IC50,[1],35 nM
same,IC50,[2],2090 nM
O=P(O)(O)C(Nc1cc(-c2ccc3[nH]ncc3c2)ccn1)P(=O)(O)O,IC50,[1],430 nM
Cc1ccc(-c2ccnc(NC(P(=O)(O)O)P(=O)(O)O)c2)cc1,IC50,[1],35 nM
O=P(O)(O)C(O)(Cc1cccnc1)P(=O)(O)O [RISEDRONIC ACID],EC50,[3],10600 nM
same,EC50,[4],10000 nM
O=P(O)(O)C(F)(Cc1cncc(-c2ccc3[nH]ncc3c2)c1)P(=O)(O)O,IC50,[1],520 nM
O=P(O)(O)C(Nc1cc(-c2ccc(OC3CCCC3)cc2)ccn1)P(=O)(O)O,Activity,[5],1.81%
same,EC50,[6],3600 nM
same,Activity,[7],5.64%
same,EC50,[3],3200 nM
same,IC50,[1],32 nM
same,inhibition,[8],inactive
same,IC50,[2],785 nM
same,EC50,[4],8600 nM
same,Activity,[9],0.46%
same,viability at 1 µM,[10],91.8%
same,Activity,[11],5.94%
same,viability at 100 µM,[12],84.8%
same,Activity,[13],0.4%
same,Activity,[14],9.15%
same,inhibition,[15],Active
O=P(O)(O)C(O)(Cn1ccnc1)P(=O)(O)O [ZOLEDRONIC ACID],EC50,[6],10500 nM
same,EC50,[3],6400 nM
same,EC50,[4],9400 nM
CC(C)=CCC/C(C)=C/CC(C/C=C(\C)CCC=C(C)C)(P(=O)(O)O)P(=O)(O)O [DIGERANYL BISPHOSPHONATE],IC50,[1],> 10000 nM
O=P(O)(O)C(F)(Cc1cncc(-c2ccccc2)c1)P(=O)(O)O,IC50,[1],115 nM
CCCCCCCCCCOc1ccc[n+](CC(P(=O)([O-])O)P(=O)(O)O)c1 (stereo not drawn),IC50,[16],100 nM
